# Laboratory results as given in ChEMBL document CHEMBL2331084, “Synthesis and evaluation of oxime derivatives as modulators for amyloid beta-induced mitochondrial dysfunction” (Eur J Med Chem, 2013).
# Assays:
# HT-22 [1] = assay: Inhibition of mPTP in mouse HT22 cells assessed as reduction in amyloid beta-induced mitochondrial membrane damage at 10 uM incubated for 10 mins prior to amyloid beta-challenge measured every 1 hr for 3 hrs by JC-1 based fluorometric analysis; type: cell-based; parameters: scale not given: the % may be the effect or the level left
# In short: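 HT-22 cells, 30,000 per well, seeded a day earlier, loaded with 7.5 μM JC-1 (final) in phenol red-free Opti-MEM for 1 h 15 min at 37 °C, then PBS-washed. Compound solution at 10 μM for 10 min at 37 °C, then amyloid beta 1–42 solution at 10 μM. Red (ex/em 530/580) and green (485/530) fluorescence read hourly for 3 h. Green/red ratio change normalised to vehicle as 100%.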
# [2] = Cytotoxicity against mouse […] cells assessed as cell viability at 5 uM; type: cell-based; conditions: HT22 cells, read-out: Activity
# HT-22 [3] = assay: Inhibition of mPTP in mouse HT22 cells assessed as recovery in amyloid beta-suppressed ATP level at 5 uM incubated for 10 mins prior to amyloid beta-challenge measured for 7 hrs relative to control; type: cell-based; parameters: scale not given: the % may be the effect or the level left
# In short: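 HT-22 mouse hippocampal cells, grown in DMEM with 10% FBS at 37 °C and 5% CO2, were seeded the day before. Compound (10 µM solution) added 10 min before amyloid beta 1-42 (10 µM solution), then 7 h at 37 °C. Lysates normalised to equal protein by BCA, and ATP measured with a luciferase kit. % recovery is relative to the amyloid-treated vehicle. Viability is from ATP without amyloid beta.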
# [4] = AUClast in Sprague-Dawley rat at 10 mg/kg, po; type: ADME, organism-based; parameters: time 0 - last, dose 10 mg/kg, route oral; conditions: plasma
# In short: (§1)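 Male Sprague Dawley rats received 10 mg/kg intravenously (n = 3) or orally (n = 4). Blood was drawn via the carotid artery at 0, 1 min (IV only), 5 and 15 min, and 0.5, 1, 2, 4, 6 and 8 h. Plasma was precipitated with acetonitrile containing internal standard and analysed by LC–MS/MS (LLOQ 5 ng/mL). Parameters came from non-compartmental analysis; AUClast used the trapezoidal rule. Values are mean ± SD.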
# [5] = Bioavailability in Sprague-Dawley rat at 10 mg/kg, po; conditions: in vivo
# [6] = AUC (0 to infinity) in Sprague-Dawley rat at 10 mg/kg, iv; type: ADME, organism-based; parameters: time infinity, dose 10 mg/kg, route intravenous; conditions: plasma
# HT-22 [7] = assay: Neuroprotective activity against in mouse HT22 cells assessed as inhibition of amyloid beta-induced toxicity at 10 uM incubated for 10 mins prior to amyloid beta-challenge measured after 24 hrs by MTT assay; type: functional
# In short: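 HT-22 mouse hippocampal cells (DMEM, 10% FBS), 5000 per well, seeded a day before. Compound solution at 10 μM added 10 min before amyloid beta 1–42 solution at 10 μM, then 24 h at 37 °C. MTT 2 h, then acidified Triton/isopropanol for 1 h at RT, A570. Vehicle subtracted; % inhibition versus Aβ-treated vehicle; viability from wells without Aβ.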
# [8] = Terminal half life in Sprague-Dawley rat at 10 mg/kg, po; type: ADME, organism-based; parameters: dose 10 mg/kg, route oral; conditions: in vivo, read-out: beta t1/2
# In short: (§2)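 Male Sprague-Dawley rats dosed 10 mg/kg iv (n = 3) or orally (n = 4). Carotid blood sampled at 0, 1 min (iv only), 5 min, 15 min, 0.5, 1, 2, 4, 6 and 8 h. Plasma analysed by LC-MS/MS after acetonitrile precipitation with internal standard (LLOQ 5 ng/mL). Parameters from non-compartmental analysis. Values are mean ± SD.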
# [9] = Cytotoxicity against mouse […] cells assessed as cell viability at 10 uM after 24 hrs by MTT assay; type: cell-based; conditions: read-out: Activity
# [10] = AUC (0 to infinity) in Sprague-Dawley rat at 10 mg/kg, po; type: ADME, organism-based; parameters: time infinity, dose 10 mg/kg, route oral; conditions: plasma
# [11] = Apparent volume of distribution at steady state in Sprague-Dawley rat at 10 mg/kg, iv; type: ADME, organism-based; parameters: dose 10 mg/kg, route intravenous; conditions: in vivo, read-out: Vdss(app); in short: as §2
# [12] = Clearance in Sprague-Dawley rat at 10 mg/kg, iv; type: ADME, organism-based; parameters: dose 10 mg/kg, route intravenous; conditions: in vivo; in short: as §2
# [13] = Metabolic stability in human liver microsomes at 1 uM after 30 mins by LC/MS analysis; type: ADME, Microsome; conditions: read-out: Stability
# In short: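 Pooled human liver microsomes (0.5 mg/mL protein), compound at 1 μM, 1.2 mM NADPH, 100 mM phosphate pH 7.4, 37 °C with shaking for 30 min, in duplicate. Stopped with ice-cold acetonitrile containing internal standard, centrifuged, supernatant analysed by LC–MS/MS for % remaining.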
# [14] = Ratio of drug uptake in brain to drug uptake in plasma in Sprague-Dawley rat at 10 mg/kg, iv; type: ADME, organism-based; parameters: dose 10 mg/kg, route intravenous; conditions: read-out: BPR
# In short: (§3)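 Male Sprague-Dawley rats given 10 mg/kg iv or orally. Brain-to-plasma concentration ratio taken 2 h after dosing. Concentrations measured by LC-MS/MS.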
# [15] = Ratio of drug uptake in brain to drug uptake in plasma in Sprague-Dawley rat at 10 mg/kg, po; type: ADME, organism-based; parameters: dose 10 mg/kg, route oral; conditions: read-out: BPR; in short: as §3
# [16] = Cmax in Sprague-Dawley rat at 10 mg/kg, po; type: ADME, organism-based; parameters: dose 10 mg/kg, route oral; conditions: in vivo; in short: as §2
# [17] = Tmax in Sprague-Dawley rat at 10 mg/kg, po; type: ADME, organism-based; parameters: dose 10 mg/kg, route oral; conditions: in vivo; in short: as §2
# [18] = Metabolic stability in rat plasma at 0.5 ug/ml after 2 hrs by LC/MS analysis; type: ADME, cell-free; conditions: read-out: Stability
# In short: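 Drug-free rat plasma spiked from acetonitrile stock to 0.5 μg/mL, held at 37 °C with shaking for 0, 15, 30, 60 and 120 min. Quenched with 2 volumes of acetonitrile containing carbamazepine internal standard, centrifuged, supernatant quantified by LC–MS/MS.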
# [19] = Terminal half life in Sprague-Dawley rat at 10 mg/kg, iv; type: ADME, organism-based; parameters: dose 10 mg/kg, route intravenous; conditions: in vivo, read-out: beta t1/2; in short: as §2
# [20] = Clearance in Sprague-Dawley rat at 10 mg/kg, po; type: ADME, organism-based; parameters: dose 10 mg/kg, route oral; conditions: in vivo; in short: as §2
# [21] = Cmax in Sprague-Dawley rat at 10 mg/kg, iv; type: ADME, organism-based; parameters: dose 10 mg/kg, route intravenous; conditions: in vivo; in short: as §2
# [22] = AUClast in Sprague-Dawley rat at 10 mg/kg, iv; type: ADME, organism-based; parameters: time 0 - last, dose 10 mg/kg, route intravenous; conditions: plasma; in short: as §1
structure (smiles),measurement,setting,value
Clc1cccc(Cl)c1COc1ccccc1/C=N/OC1CN2CCC1CC2 (stereo unspecified),Activity,HT-22 [1],96%
FC(F)(F)c1ccccc1COc1ccccc1/C=N/OC1CN2CCC1CC2 (stereo unspecified),Activity,HT-22 [1],91%
FC(F)(F)c1cccc(/C=N/OC2CN3CCC2CC3)c1 (stereo unspecified),Activity,HT-22 [1],74%
CN1CCCC(O/N=C/c2ccccc2OCc2ccccc2)C1 (stereo unspecified),viability at 5 µM,[2],112%
same,Activity,HT-22 [3],15%
same,Activity,HT-22 [1],29%
Clc1ccccc1COc1ccccc1/C=N/OC1CN2CCC1CC2 (stereo unspecified),Activity,HT-22 [1],88%
COc1ccccc1/C=N/OC1CCN(C(C)C)C1 (stereo unspecified),Activity,HT-22 [1],55%
FC(F)(F)c1ccc(COc2ccccc2/C=N/OC2CN3CCC2CC3)cc1 (stereo unspecified),Activity,HT-22 [1],85%
Clc1ccc(COc2ccccc2/C=N/OC2CCN(Cc3ccccc3)C2)cc1Cl (stereo unspecified),AUC(0-t),[4],1960 ng·h/mL
same,viability at 5 µM,[2],83%
same,bioavailability,[5],38.1%
same,AUC(0-inf),[6],6280 ng·h/mL
same,inhibition at 10 µM,HT-22 [7],149%
same,half-life,[8],2.92 h
same,Activity,HT-22 [3],104%
same,"viability at 24 h, 10 µM",[9],129%
same,AUC(0-inf),[10],2390 ng·h/mL
same,Vd,[11],2.87 L/kg
same,clearance,[12],28.1 mL/min/kg
same,Activity,HT-22 [1],41%
same,"remaining at 0.5 h, 1 µM",[13],47.8%
same,Kp,[14],14.6
same,Kp,[15],0.29
same,Cmax,[16],570 ng/mL
same,Tmax,[17],2 h
same,"remaining at 2 h, 0.5 ug/ml",[18],111%
same,half-life,[19],2.35 h
same,CL/F,[20],72.1 mL/min/kg
same,Cmax,[21],44500 ng/mL
same,AUC(0-t),[22],5890 ng·h/mL
CN1CCCC(O/N=C/c2cccc(C(F)(F)F)c2)C1 (stereo unspecified),Activity,HT-22 [1],84%
CC(C)N1CCC(O/N=C/c2ccccc2OCc2ccc(Cl)cc2Cl)C1 (stereo unspecified),Activity,HT-22 [1],61%
COc1ccccc1/C=N/OC1CCN(C)C1 (stereo unspecified),Activity,HT-22 [1],147%
C(=N\OC1CN2CCC1CC2)/c1ccccc1Oc1ccccc1 (stereo unspecified),Activity,HT-22 [1],84%
CC(C)N1CCC(O/N=C/c2ccccc2OCc2cccc(F)c2)C1 (stereo unspecified),viability at 5 µM,[2],94%
same,Activity,HT-22 [3],-223%
same,Activity,HT-22 [1],39%
Clc1ccc(COc2ccccc2/C=N/OC2CN3CCC2CC3)c(Cl)c1 (stereo unspecified),Activity,HT-22 [1],69%
Fc1cccc(COc2ccccc2/C=N/OC2CCN(Cc3ccccc3)C2)c1 (stereo unspecified),viability at 5 µM,[2],74%
same,Activity,HT-22 [3],-201%
same,Activity,HT-22 [1],42%
Clc1cccc(COc2ccccc2/C=N/OC2CN3CCC2CC3)c1 (stereo unspecified),Activity,HT-22 [1],101%
FC(F)(F)c1cccc(/C=N/OC2CCN(Cc3ccccc3)C2)c1 (stereo unspecified),Activity,HT-22 [1],123%
CC(C)N1CCC(O/N=C/c2ccccc2OCc2ccccc2)C1 (stereo unspecified),viability at 5 µM,[2],67%
same,Activity,HT-22 [3],-93%
same,Activity,HT-22 [1],19%
CN1CCC(O/N=C/c2ccccc2OCc2cccc(F)c2)C1 (stereo unspecified),viability at 5 µM,[2],87%
same,Activity,HT-22 [3],20%
same,Activity,HT-22 [1],42%
CN1CCC(O/N=C/c2cccc(C(F)(F)F)c2)C1 (stereo unspecified),Activity,HT-22 [1],108%
COc1cccc(/C=N/OC2CN3CCC2CC3)c1 (stereo unspecified),Activity,HT-22 [1],86%
CN1CCCC(O/N=C/c2ccccc2OCc2ccc(Cl)cc2Cl)C1 (stereo unspecified),Activity,HT-22 [1],64%
Clc1ccc(COc2ccccc2/C=N/OC2CCN(Cc3ccccc3)C2)c(Cl)c1 (stereo unspecified),Activity,HT-22 [1],61%
FC(F)(F)c1cccc(COc2ccccc2/C=N/OC2CN3CCC2CC3)c1 (stereo unspecified),Activity,HT-22 [1],90%
CN1CCC(O/N=C/c2ccccc2OCc2ccccc2)C1 (stereo unspecified),Activity,HT-22 [1],69%
